Test [1] is described as follows: Inhibition of Escherichia coli DNA topoisomerase-1 using supercoiled pBAD-GFPuv plasmid DNA as substrate assessed as prevention of supercoiled DNA template from relaxation after 15 mins by agarose gel electrophoresis.
Test [2] concerns the target T1, DNA topoisomerase 1 (Homo sapiens) (UniProt P11387).
T1 sequence (whole entry): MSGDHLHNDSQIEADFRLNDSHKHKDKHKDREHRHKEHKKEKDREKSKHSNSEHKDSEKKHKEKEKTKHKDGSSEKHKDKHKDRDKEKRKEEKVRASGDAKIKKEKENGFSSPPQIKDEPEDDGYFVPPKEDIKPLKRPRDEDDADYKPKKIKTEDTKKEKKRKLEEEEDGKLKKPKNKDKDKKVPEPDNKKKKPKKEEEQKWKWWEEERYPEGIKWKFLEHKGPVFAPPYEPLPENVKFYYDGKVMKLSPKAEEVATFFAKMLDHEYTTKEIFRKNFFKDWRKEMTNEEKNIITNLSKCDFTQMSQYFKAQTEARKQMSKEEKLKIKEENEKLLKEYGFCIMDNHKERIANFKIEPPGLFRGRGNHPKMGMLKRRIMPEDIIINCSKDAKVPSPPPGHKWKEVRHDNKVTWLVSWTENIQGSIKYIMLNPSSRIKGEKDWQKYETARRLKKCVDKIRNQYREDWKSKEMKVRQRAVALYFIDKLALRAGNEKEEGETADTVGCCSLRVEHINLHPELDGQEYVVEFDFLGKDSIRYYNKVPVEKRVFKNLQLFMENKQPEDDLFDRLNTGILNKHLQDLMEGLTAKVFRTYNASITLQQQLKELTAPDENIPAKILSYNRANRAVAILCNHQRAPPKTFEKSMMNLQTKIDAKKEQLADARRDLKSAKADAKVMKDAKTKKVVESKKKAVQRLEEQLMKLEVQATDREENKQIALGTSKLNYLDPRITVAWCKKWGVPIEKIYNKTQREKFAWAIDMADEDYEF
Put plainly: Inhibition of human DNA topoisomerase-1 using supercoiled pBAD-GFPuv plasmid DNA as substrate assessed as prevention of supercoiled DNA template from relaxation at 50 uM after 30 mins by agarose gel electrophoresis relative to control. The essentials: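 Human topoisomerase I (2 units) was incubated with 250 ng supercoiled pBAD-GFPuv in 20 mM Tris-HCl pH 7.9, 50 mM KAc, 10 mM Mg(Ac)2, 1 mM DTT and 1 µg/ml BSA, with compound at 10 or 50 µM, for 30 min at 37 °C. After a phenol stop, DNA was resolved on 1% agarose without chloroquine beside a relaxed plasmid marker and stained with ethidium bromide.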

Test [3] addresses T2, DNA gyrase (Escherichia coli) (UniProt P0AES6+P0AES4). In words: Inhibition of Escherichia coli DNA gyrase using relaxed pBAD-GFPuv plasmid DNA as substrate at 1 to 50 uM after 30 mins by agarose gel electrophoresis. Format: protein-complex assay.
Test [4] in a line: Binding affinity to dA60.dT60 DNA (unknown origin) assessed as change in melting temperature at 10 uM by UV-Vis spectrophotometric analysis. The essentials: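 Preformed dA60·dT60 duplex (equimolar strands heated 95 °C 15 min in 10 mM sodium cacodylate, 0.1 mM EDTA, 100 mM NaCl, pH 7.0, slowly cooled) at 1 µM duplex with 10 µM ligand (diluted from DMSO stock). Absorbance melting in 1 cm quartz cells, heating 0.2 °C/min, data every 1.0 °C; Tm shift versus ligand-free duplex.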

A further test deals with Calf thymus DNA. Put plainly: Binding affinity to calf thymus DNA assessed as change in melting temperature relative to control. Format: nucleic-acid assay. Conditions: Bos taurus.
Another test has as its system DU-145. Put plainly: Cytotoxicity against human DU145 cells after 48 hrs by sulforhodamine B assay. The test is classed as cell-based. Conditions: DU-145, 48 h. The procedure, abridged: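 DU145 cells were seeded and allowed 24 h to resume growth at 37 °C, 5% CO2. They were treated in triplicate at final 20, 10, 5, 2.5, 1.25, 0.625 and 0.0625 µM for 48 h, alongside untreated and media-only wells. Cells were fixed with cold TCA (16% final) and stained with sulforhodamine B in 1% acetic acid. Bound dye was solubilized in 10 mM Tris base and read at 560 nm to give IC50.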

In test [5] the test system is Staphylococcus aureus. In words: Antibacterial activity against Staphylococcus aureus ATCC 29213 after 24 hrs by microbroth dilution method. Conditions: ATCC 29213, 24 h. The test is classed as functional. The essentials: (§1)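 Organisms were grown to log phase in Mueller-Hinton broth at 37 °C with shaking. They were pelleted, resuspended in 0.85% saline to OD625 0.1, and dispensed at a final 5×10^5 CFU/mL per CLSI microbroth dilution. Plates were run in triplicate and incubated 24 h at 37 °C, then OD625 was read. MIC was the lowest concentration giving complete growth inhibition versus untreated controls.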
For orientation: Broth dilution looks for growth in wells or tubes with falling amounts of substance.

Test [6] relates to Staphylococcus aureus. In words: Antibacterial activity against Staphylococcus aureus ATCC 33591 after 24 hrs by microbroth dilution method. Format: functional. The settings on record: ATCC 33591, 24 h. The procedure, abridged: as §1
In test [7] the test system is Escherichia coli. Put plainly: Antibacterial activity against Escherichia coli ATCC 25922 after 24 hrs by microbroth dilution method. The test is classed as functional. The settings on record: ATCC 25922, 24 h. The procedure, abridged: as §1
The subject of a further test is Pseudomonas aeruginosa. Put plainly: Antibacterial activity against Pseudomonas aeruginosa ATCC 27853 after 24 hrs by microbroth dilution method. The settings on record: ATCC 27853, 24 h. Format: functional. The essentials: as §1
Test [8] concerns Escherichia coli. In words: Antibacterial activity against Escherichia coli K-12 after 24 hrs by microbroth dilution method. Format: functional. The settings on record: K-12, 24 h. The essentials:
as §1

The test system of a further test is Enterococcus faecalis. In words: Antibacterial activity against Enterococcus faecalis ATCC 29212 after 24 hrs by microbroth dilution method. The test is classed as functional. The settings on record: ATCC 29212, 24 h. The procedure, abridged:
as §1

In a further test the target is T3, DNA topoisomerase 1 (Homo sapiens, UniProt P11387).
T3 sequence (P11387 whole entry): T1 sequence (whole entry)
In words: Inhibition of human DNA topoisomerase-1 using supercoiled pBAD-GFPuv plasmid DNA as substrate assessed as prevention of supercoiled DNA template from relaxation after 30 mins by agarose gel electrophoresis. The procedure, abridged: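 Compound at 5–50 µM final; 30 min at 37 °C, phenol stop. Read on 1% agarose/TAE gel with ethidium stain. IC50 = concentration at 50% (−) supercoiled DNA by densitometry; mean of ≥3 determinations.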

The nature of test [9]: Inhibition of Escherichia coli DNA topoisomerase-1 using supercoiled pBAD/Thio plasmid DNA as substrate assessed as prevention of supercoiled DNA from relaxation after 30 mins by agarose gel electrophoresis.
Test [10] has as its target DNA topoisomerase 2-alpha (Homo sapiens, UniProt P11388). Put plainly: Inhibition of human DNA topoisomerase-2 using supercoiled pBAD-GFPuv plasmid DNA as substrate assessed as prevention of supercoiled DNA template from relaxation after 30 mins by agarose gel electrophoresis. The essentials:
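Compound at 5–50 µM final; 30 min at 37 °C, phenol stop. Read on 1% agarose/TAE gel with ethidium stain. IC50 = concentration at 50% (−) supercoiled DNA by band intensity; mean of ≥3 determinations.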

In test [11] the target is T2, DNA gyrase (Escherichia coli). In words: Inhibition of Escherichia coli DNA gyrase using relaxed pBAD-GFPuv plasmid DNA as substrate at 1 to 10 uM after 30 mins by agarose gel electrophoresis. The test is classed as protein-complex assay.

pIC50: −log10 of the molar value. Values after ≈ are worked out from the molar mass of the structure shown. Active and inactive are the calls of the source. The calls are words filed in the database; no cut-off is given here. Bounds are passed on as bounds.

DNA topoisomerase 2-alpha, sequence (P11388 whole entry): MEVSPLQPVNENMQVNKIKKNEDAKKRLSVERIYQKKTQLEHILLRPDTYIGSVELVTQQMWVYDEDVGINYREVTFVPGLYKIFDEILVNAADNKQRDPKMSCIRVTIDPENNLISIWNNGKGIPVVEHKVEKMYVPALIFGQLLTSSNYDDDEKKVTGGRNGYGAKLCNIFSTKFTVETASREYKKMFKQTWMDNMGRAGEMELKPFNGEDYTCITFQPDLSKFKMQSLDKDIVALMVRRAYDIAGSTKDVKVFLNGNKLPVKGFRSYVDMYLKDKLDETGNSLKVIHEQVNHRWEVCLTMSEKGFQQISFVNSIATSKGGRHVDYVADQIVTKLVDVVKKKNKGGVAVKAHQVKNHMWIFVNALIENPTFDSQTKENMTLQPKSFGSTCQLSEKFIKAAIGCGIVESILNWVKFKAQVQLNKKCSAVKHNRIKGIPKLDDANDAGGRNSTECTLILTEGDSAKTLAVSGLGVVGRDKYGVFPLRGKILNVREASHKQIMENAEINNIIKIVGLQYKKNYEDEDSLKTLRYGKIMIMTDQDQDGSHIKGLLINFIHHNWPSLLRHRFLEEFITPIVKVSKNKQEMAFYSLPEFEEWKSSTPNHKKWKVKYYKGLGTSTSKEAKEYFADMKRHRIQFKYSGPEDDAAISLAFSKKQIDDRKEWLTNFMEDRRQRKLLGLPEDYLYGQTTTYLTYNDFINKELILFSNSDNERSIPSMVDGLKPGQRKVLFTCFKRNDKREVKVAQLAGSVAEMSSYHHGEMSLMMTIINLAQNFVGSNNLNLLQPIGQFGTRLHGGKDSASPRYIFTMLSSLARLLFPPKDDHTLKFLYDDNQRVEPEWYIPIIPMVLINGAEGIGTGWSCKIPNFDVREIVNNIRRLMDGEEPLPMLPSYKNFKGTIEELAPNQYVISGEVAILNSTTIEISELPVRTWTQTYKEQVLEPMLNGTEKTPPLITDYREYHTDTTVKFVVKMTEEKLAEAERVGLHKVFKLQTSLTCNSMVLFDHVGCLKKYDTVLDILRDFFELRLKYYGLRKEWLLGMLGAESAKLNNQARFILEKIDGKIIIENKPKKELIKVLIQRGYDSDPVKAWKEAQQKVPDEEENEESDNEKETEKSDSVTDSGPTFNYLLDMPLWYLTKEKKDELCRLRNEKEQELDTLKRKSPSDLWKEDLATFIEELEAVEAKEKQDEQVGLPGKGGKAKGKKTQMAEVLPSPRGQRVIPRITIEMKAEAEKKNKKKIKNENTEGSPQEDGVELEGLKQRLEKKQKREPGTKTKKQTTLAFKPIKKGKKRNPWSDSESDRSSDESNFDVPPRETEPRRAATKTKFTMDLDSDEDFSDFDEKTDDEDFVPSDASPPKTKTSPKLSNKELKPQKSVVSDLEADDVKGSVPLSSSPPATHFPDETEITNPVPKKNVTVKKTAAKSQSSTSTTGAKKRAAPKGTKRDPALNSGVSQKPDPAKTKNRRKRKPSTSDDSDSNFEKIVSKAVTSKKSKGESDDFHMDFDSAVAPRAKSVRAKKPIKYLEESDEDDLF

For `C#CCCCCOc1ccc(-c2nc3ccc(-c4nc5ccc(N6CCN(C)CC6)cc5[nH]4)cc3[nH]2)cc1`, the results for the pIC50 (in test [1]; in the test on DU-145) were 5.34 and 5.67, respectively. In test [2], the inhibition (as a rule, how much of the control response was suppressed) is 5%. Also, the inhibition entry in [3] is “inactive”. Also, the ΔTm (in general, the change in melting temperature against a reference sample) amounted to 20.9 °C in test [4] and 1 °C in the test on Calf thymus DNA. The minimal inhibitory concentration (MIC) – broadly, the lowest concentration that inhibits growth of the organism – against Staphylococcus aureus [5] turned out to be 2 µg/mL (≈ 3.96 µM); in the test on Staphylococcus aureus [6] it was 2 µg/mL (≈ 3.96 µM); in the test on Escherichia coli [7], 8 µg/mL (≈ 15.9 µM); against Pseudomonas aeruginosa it was 16 µg/mL (≈ 31.7 µM); against Escherichia coli [8], 8 µg/mL (≈ 15.9 µM); with Enterococcus faecalis it was 4 µg/mL (≈ 7.93 µM).
Regarding `C#CCCCCCCCCCOc1ccc(-c2nc3ccc(-c4nc5ccc(N6CCN(C)CC6)cc5[nH]4)cc3[nH]2)cc1`, the pIC50 (in general, the IC50 on a negative log10 scale, so that one unit is a factor of ten) in test [1] was 5.61; in the test on DU-145, below 5.00. Further, the inhibition in test [2] came to 5%. Further, in [3], the inhibition entry was “inactive”. For the same compound, the values for the ΔTm (in [4]; with Calf thymus DNA) were 8 °C and 1 °C, respectively. Also, the values for the minimal inhibitory concentration (MIC) against Escherichia coli [8] and in the test with Enterococcus faecalis were 8 µg/mL (≈ 13.9 µM) and 16 µg/mL (≈ 27.8 µM), respectively.
Consider `CCOc1ccc(-c2nc3cc(-c4nc5cc(N6CCN(C)CC6)ccc5[nH]4)ccc3[nH]2)cc1`, for which the pIC50 was 4.53 in [1], below 4.30 at DNA topoisomerase 1 and 5.37 in the test on DU-145. Besides, the ΔTm in test [4] came to 24.1 °C. The MIC in the test with Staphylococcus aureus [5] was 2 µg/mL (≈ 4.42 µM); with Staphylococcus aureus [6], 2 µg/mL (≈ 4.42 µM); in the test with Escherichia coli [7], 8 µg/mL (≈ 17.7 µM); with Enterococcus faecalis it was 16 µg/mL (≈ 35.4 µM).
For `COc1ccc(-c2nc3cc(-c4nc5cc(N6CCN(C)CC6)ccc5[nH]4)ccc3[nH]2)cc1OC`, in [9], the pIC50 was 5.42.
Consider `CN1CCN(c2ccc3[nH]c(-c4ccc5[nH]c(-c6ccc(O)cc6)nc5c4)nc3c2)CC1` [HOECHST 33258], for which the pIC50 in [1] was 4.71; on DNA topoisomerase 1, 4.64; in test [10] it was 4.54. Moreover, the inhibition result in [3] is “inactive”. In addition, the ΔTm in test [4] came to 24.6 °C. The figures for the minimal inhibitory concentration (MIC) against Staphylococcus aureus [5], against Staphylococcus aureus [6] and against Enterococcus faecalis were at least 32 µg/mL, 16 µg/mL (≈ 37.7 µM) and 16 µg/mL (≈ 37.7 µM), respectively.
Turning to `C#CCOCCCCOc1ccc(-c2nc3ccc(-c4nc5ccc(N6CCN(C)CC6)cc5[nH]4)cc3[nH]2)cc1`, the pIC50 in test [1] was 5.18. Further, in [2], the inhibition turned out to be 5%. Further, the inhibition result in [3] was “inactive”. Besides, the ΔTm in [4] was determined as 23.4 °C; with Calf thymus DNA, 1 °C. The MIC came to 2 µg/mL (≈ 3.74 µM) against Staphylococcus aureus [5]; 2 µg/mL (≈ 3.74 µM) in the test with Staphylococcus aureus [6]; 8 µg/mL (≈ 15 µM) with Escherichia coli [7]; 16 µg/mL (≈ 29.9 µM) with Pseudomonas aeruginosa; 8 µg/mL (≈ 15 µM) with Escherichia coli [8].
For the compound `C#CCOc1ccc(-c2nc3ccc(-c4nc5ccc(N6CCN(C)CC6)cc5[nH]4)cc3[nH]2)cc1`, in [1], the pIC50 was 5.26. The inhibition in [2] is 70%. Further, the inhibition result in [11] is “inactive”. In addition, the results for the ΔTm (in [4]; with Calf thymus DNA) were 22.9 °C and 1 °C, respectively. Also, the minimal inhibitory concentration (MIC) in the test with Staphylococcus aureus [5] is 2 µg/mL (≈ 4.32 µM); against Staphylococcus aureus [6], 2 µg/mL (≈ 4.32 µM); against Escherichia coli [7] it was 8 µg/mL (≈ 17.3 µM); against Escherichia coli [8], 8 µg/mL (≈ 17.3 µM); against Enterococcus faecalis, 16 µg/mL (≈ 34.6 µM).

(Values after ChEMBL document CHEMBL3580637, “Selective Inhibition of Bacterial Topoisomerase I by alkynyl-bisbenzimidazoles” (Medchemcomm, 2014).)
